According to article PMC6598223 (Saudi Pharmaceutical Journal : SPJ, 2019):
Where two headings read alike, the source gives them in different places.

Key:
[1] = tested on: HeLa cells; test: Alamar Blue cytotoxicity assay, HeLa; format: cell-based, human; conditions: read-out: 24 h IC50 HeLa
Procedure, shortened: (§1)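 Cells grown in DMEM with L-glutamine, 10% FBS and 1% penicillin–streptomycin at 37 °C, 5% CO2. They were seeded at 1 × 10^4 cells/well and grown 24 h, then given test compound dilutions in growth medium for 24 h. Alamar Blue was added (final 10 μg/ml) for 2–4 h at 37 °C, and fluorescence was read ([…]). Viability was calculated per line, and IC50s were averaged across HeLa, A549 and MDA-MB-231.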

[2] = tested on: A549 cells; test: Alamar Blue cytotoxicity assay, A549; format: cell-based, human
Procedure, shortened: as §1

[3] = tested on: MDA-MB-231 cells; test: Alamar Blue cytotoxicity assay, MDA-MB-231; format: cell-based, human; conditions: read-out: 24 h IC50 MDA-MB-231
Procedure, shortened: as §1

[4] = tested on: HeLa, A549 and MDA-MB-231 cells; test: Average cytotoxicity over the tested cell lines; format: cell-based; conditions: Homo sapiens, 24 h, read-out: average IC50 against the tested cell lines
Procedure, shortened: as §1

[5] = target: EGFR (Homo sapiens, UniProt P00533); test: biochemical
[6] = target: VEGFR2 (Homo sapiens, UniProt P35968); test: biochemical
[7] = tested on: HeLa cells; test: Annexin V/PI apoptosis assay; format: cell-based, human; conditions: 24 h
Procedure, shortened: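 HeLa cells were exposed to test compound at 5 or 10 μM for 24 h, with an untreated control. Apoptotic versus necrotic death was scored by annexin V/PI staining, reported as percentage of cells undergoing apoptosis.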

[8] = tested on: caspase-3/7 in HeLa cells; test: Caspase-3/7 activity assay; format: cell-based, human; conditions: 10 μM, 24 h
Procedure, shortened: (§2)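 HeLa cells were seeded at 1 × 10^5/well in duplicate and grown 24 h. They were then treated with test compound at 1, 5, 10 and 20 µM, with 0.1% DMSO (v/v) as control. After 24 h, activity was measured with the Caspase-Glo 3/7 (caspase-3/7), Caspase-Glo 8 (caspase-8) or Caspase-Glo 9 (caspase-9) kit.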

[9] = tested on: caspase-8 in HeLa cells; test: Caspase-8 activity assay; format: cell-based, human; conditions: 5 and 10 μM, 24 h
Procedure, shortened: as §2

[10] = tested on: caspase-9 in HeLa cells; test: Caspase-9 activity assay; format: cell-based, human; conditions: 5 and 10 μM, 24 h
Procedure, shortened: as §2

[11] = tested on: HeLa cells; test: ROS production; format: cell-based, human; conditions: 40 μM, 24 h
Procedure, shortened: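 HeLa cells were treated with test compound at 10 or 40 µM for 24 h, with 0.1% DMSO (v/v) as control. Intracellular superoxide was detected with the Muse Oxidative Stress Kit, and cells were analysed on a Muse Cell Analyzer. The read-out was the percentage of cells with elevated ROS.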

[12] = Homo sapiens, A549, 24 h, read-out: 24 h IC50 A549, Alamar Blue, 24 h treatment
[13] = read-out: 24 h IC50 A549, Alamar Blue, 24 h treatment

Chain of EGFR (P00533 25-1210): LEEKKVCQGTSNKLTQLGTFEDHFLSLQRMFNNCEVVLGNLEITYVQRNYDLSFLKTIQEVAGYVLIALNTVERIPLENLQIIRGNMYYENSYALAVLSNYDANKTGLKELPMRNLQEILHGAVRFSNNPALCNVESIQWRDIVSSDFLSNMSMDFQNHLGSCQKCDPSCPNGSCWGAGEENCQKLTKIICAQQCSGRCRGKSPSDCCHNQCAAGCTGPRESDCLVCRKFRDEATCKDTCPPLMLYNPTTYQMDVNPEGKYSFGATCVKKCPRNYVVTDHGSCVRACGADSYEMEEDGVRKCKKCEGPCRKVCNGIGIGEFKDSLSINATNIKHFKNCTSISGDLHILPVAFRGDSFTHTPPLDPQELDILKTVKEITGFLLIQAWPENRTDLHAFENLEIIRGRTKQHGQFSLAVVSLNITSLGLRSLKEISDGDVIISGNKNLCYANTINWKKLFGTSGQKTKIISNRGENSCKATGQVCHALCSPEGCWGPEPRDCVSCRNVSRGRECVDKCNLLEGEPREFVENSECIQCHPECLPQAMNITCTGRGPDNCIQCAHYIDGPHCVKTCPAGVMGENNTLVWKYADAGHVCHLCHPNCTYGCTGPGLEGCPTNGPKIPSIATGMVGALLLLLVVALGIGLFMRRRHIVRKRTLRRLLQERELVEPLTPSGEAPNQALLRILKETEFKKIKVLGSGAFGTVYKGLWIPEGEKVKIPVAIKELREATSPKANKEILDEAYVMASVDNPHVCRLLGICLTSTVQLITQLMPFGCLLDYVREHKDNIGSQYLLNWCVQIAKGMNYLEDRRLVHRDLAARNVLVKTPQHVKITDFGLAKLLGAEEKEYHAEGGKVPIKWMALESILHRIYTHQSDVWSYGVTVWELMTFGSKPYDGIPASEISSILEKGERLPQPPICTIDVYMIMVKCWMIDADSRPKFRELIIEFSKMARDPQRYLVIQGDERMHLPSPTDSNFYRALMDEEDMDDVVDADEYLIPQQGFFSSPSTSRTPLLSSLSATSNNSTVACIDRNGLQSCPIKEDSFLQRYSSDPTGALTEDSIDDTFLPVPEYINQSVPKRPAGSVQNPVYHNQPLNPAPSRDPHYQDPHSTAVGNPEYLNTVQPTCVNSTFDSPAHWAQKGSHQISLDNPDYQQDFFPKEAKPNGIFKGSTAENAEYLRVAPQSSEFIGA
Chain of VEGFR2 (P35968 20-1356): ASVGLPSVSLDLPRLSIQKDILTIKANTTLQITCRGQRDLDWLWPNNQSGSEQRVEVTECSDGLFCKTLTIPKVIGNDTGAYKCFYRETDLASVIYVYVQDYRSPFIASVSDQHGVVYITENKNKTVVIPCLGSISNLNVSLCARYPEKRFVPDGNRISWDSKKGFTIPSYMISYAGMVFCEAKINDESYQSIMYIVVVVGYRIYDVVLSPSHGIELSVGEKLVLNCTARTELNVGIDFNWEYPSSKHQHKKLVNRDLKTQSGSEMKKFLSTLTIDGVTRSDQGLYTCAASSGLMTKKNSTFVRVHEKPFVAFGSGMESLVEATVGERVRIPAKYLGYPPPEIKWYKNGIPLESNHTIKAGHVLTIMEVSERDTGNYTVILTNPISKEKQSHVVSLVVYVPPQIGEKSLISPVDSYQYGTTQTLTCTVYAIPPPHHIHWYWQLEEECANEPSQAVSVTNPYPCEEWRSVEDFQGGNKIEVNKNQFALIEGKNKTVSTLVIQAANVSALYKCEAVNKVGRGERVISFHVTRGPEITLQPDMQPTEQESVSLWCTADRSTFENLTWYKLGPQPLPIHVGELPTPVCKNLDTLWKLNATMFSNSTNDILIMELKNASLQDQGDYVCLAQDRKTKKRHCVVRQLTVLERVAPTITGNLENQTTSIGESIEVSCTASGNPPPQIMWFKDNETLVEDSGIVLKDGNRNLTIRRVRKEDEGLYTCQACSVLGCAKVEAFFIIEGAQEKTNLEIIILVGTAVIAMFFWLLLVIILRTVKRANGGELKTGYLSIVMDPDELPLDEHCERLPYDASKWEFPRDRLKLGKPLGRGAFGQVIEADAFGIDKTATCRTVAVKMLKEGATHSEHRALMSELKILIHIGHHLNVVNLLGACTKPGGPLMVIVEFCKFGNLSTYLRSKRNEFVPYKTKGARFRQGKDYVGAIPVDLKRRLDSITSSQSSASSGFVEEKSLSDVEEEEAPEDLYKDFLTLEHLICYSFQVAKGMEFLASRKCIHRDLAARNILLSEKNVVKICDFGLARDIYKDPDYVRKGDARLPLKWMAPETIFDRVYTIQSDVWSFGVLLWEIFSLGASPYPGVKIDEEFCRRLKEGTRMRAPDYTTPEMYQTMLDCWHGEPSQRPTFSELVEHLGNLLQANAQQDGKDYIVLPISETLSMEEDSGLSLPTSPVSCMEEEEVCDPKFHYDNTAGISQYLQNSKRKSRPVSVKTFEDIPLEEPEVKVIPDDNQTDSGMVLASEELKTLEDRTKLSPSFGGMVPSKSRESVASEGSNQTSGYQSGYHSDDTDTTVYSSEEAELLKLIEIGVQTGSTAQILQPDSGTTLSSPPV

Structure (SMILES) | IC50 ([1]; Homo sapiens, HeLa, 24 h) | IC50 [2, 12] | IC50 ([3]; Homo sapiens, MDA-MB-231, 24 h) | IC50 [4] | also measured
CCOC(=O)CN1C(=O)NC(c2ccccc2)(c2ccccc2)C1=O [Compound 2, ethyl (5,5-diphenylhydantoin-3-yl)acetate] | 241 ± 1.3 µM | 108 ± 3.7 µM | 263 ± 3.4 µM |  | 
O=C(CN1C(=O)NC(c2ccccc2)(c2ccccc2)C1=O)NN=C1C(=O)Nc2ccc(Br)cc21 [Compound 17, N′-(5-Bromo-2-oxoindolin-3-ylidene)-2-(2,5-dioxo-4,4-diphenylimidazolidin-1-yl)acetohydrazide] | 29 ± 1.7 µM | 77 ± 1.5 µM | 138 ± 2.6 µM | 81 µM | 
COc1cc(C=NNC(=O)CN2C(=O)NC(c3ccccc3)(c3ccccc3)C2=O)ccc1O [Compound 9, 2-(2,5-Dioxo-4,4-diphenylimidazolidin-1-yl)-N′-(4-hydroxy-3-methoxybenzylidene)acetohydrazide] | 50 ± 1 µM | 175 ± 4.3 µM | 136 ± 3.9 µM |  | 
O=C(CN1C(=O)NC(c2ccccc2)(c2ccccc2)C1=O)NN=C1C(=O)Nc2ccc(F)cc21 [Compound 16, 2-(2,5-Dioxo-4,4-diphenylimidazolidin-1-yl)-N′-(5-fluoro-2-oxoindolin-3-ylidene)acetohydrazide] | 18.5 ± 1.6 µM | 95 ± 1 µM | 64 ± 0.6 µM | 59 µM | IC50 [5]: 6.17 ± 0.22 µM; IC50 [6]: 0.09 ± 0.01 µM; percentage of apoptotic cells ([7]; 5 μM): 48.6%; percentage of apoptotic cells ([7]; 10 μM): 63.4%; change of caspase-3/7 activity [8]: approximately 40%; change of caspase-8 activity [9]: no significant changes; change of caspase-9 activity [10]: no significant changes; cells with increased level of ROS production [11]: 37.7%
COc1ccc2c(c1)C(=NNC(=O)CN1C(=O)NC(c3ccccc3)(c3ccccc3)C1=O)C(=O)N2 [Compound 19, 2-(2,5-Dioxo-4,4-diphenylimidazolidin-1-yl)-N′-(5-methoxy-2-oxoindolin-3-ylidene)acetohydrazide] | 118 ± 1.3 µM | 170 ± 2.2 µM | 174 ± 2.9 µM |  | 
O=C(CN1C(=O)NC(c2ccccc2)(c2ccccc2)C1=O)NN=Cc1ccc(Cl)cc1 [Compound 5, N'-(4-Chlorobenzylidene)-2-(2,5-dioxo-4,4-diphenylimidazolidin-1-yl)acetohydrazide] | 123 ± 2.6 µM | 157 ± 1.4 µM | 196 ± 1.7 µM |  | 
NNC(=O)CN1C(=O)NC(c2ccccc2)(c2ccccc2)C1=O [Compound 3, 2-(2,4-dioxo-5,5-diphenylimidazolidin-3-yl)acetohydrazide] | 236 ± 3.5 µM | 278 ± 7.5 µM | 278 ± 2 µM |  | 
O=C(CN1C(=O)NC(c2ccccc2)(c2ccccc2)C1=O)NN=Cc1ccc2c(c1)OCO2 [Compound 10, N′-(Benzo[d][1,3]dioxol-5-ylmethylene)-2-(2,5-dioxo-4,4-diphenylimidazolidin-1-yl)acetohydrazide] | 113 ± 0.9 µM | 267 ± 6 µM | 200 ± 4.1 µM |  | 
COc1ccc(C=NNC(=O)CN2C(=O)NC(c3ccccc3)(c3ccccc3)C2=O)cc1OC [Compound 8, N′-(3,4-Dimethoxybenzylidene)-2-(2,5-dioxo-4,4-diphenylimidazolidin-1-yl)acetohydrazide] | 60 ± 3.3 µM | 162 ± 2.3 µM | 154 ± 1.1 µM |  | 
COc1cc(C=NNC(=O)CN2C(=O)NC(c3ccccc3)(c3ccccc3)C2=O)cc(OC)c1OC [Compound 11, 2-(2,5-Dioxo-4,4-diphenylimidazolidin-1-yl)-N′-(3,4,5-trimethoxybenzylidene)acetohydrazide] | 53 ± 2.1 µM | 170 ± 4.2 µM | 133 ± 0.7 µM |  | 
O=C(CN1C(=O)NC(c2ccccc2)(c2ccccc2)C1=O)NN=Cc1c[nH]c2ccccc12 [Compound 13, N′-((1H-indol-3-yl)methylene)-2-(2,5-dioxo-4,4-diphenylimidazolidin-1-yl)acetohydrazide] | 10 ± 2.1 µM | 160 ± 0.8 µM | 156 ± 3.1 µM | 109 µM | IC50 [5]: 0.1 ± 0.02 µM; IC50 [6]: 0.47 ± 0.09 µM
COc1cc(OC)c(OC)cc1C=NNC(=O)CN1C(=O)NC(c2ccccc2)(c2ccccc2)C1=O [Compound 12] |  |  |  |  | IC50 ([1]; Alamar Blue, 24 h treatment): 39 ± 3.1 µM; IC50 [2, 13]: 116 ± 1.3 µM; IC50 ([3]; Alamar Blue, 24 h treatment): > 350 µM
O=C(CN1C(=O)NC(c2ccccc2)(c2ccccc2)C1=O)NN=C1C(=O)Nc2ccc([N+](=O)[O-])cc21 [Compound 18, 2-(2,5-Dioxo-4,4-diphenylimidazolidin-1-yl)-N′-(5-nitro-2-oxoindolin-3-ylidene)acetohydrazide] | 30 ± 1.2 µM | 229 ± 5.2 µM | 80 ± 0.7 µM | 113 µM | IC50 [5]: 0.37 ± 0.01 µM; IC50 [6]: 2.52 ± 0.09 µM
CC(=O)O[C@@]12CO[C@@H]1C[C@H](O)[C@@]1(C)C(=O)[C@H](O)C3=C(C)[C@@H](OC(=O)[C@H](O)[C@@H](NC(=O)OC(C)(C)C)c4ccccc4)C[C@@](O)([C@@H](OC(=O)c4ccccc4)[C@H]21)C3(C)C [Docetaxel, reference compound] | 100 ± 3.8 µM | 100 µM | 100 ± 2.2 µM | 83 µM | IC50 [2, 13]: 50 ± 1.3 µM
O=C(CN1C(=O)NC(c2ccccc2)(c2ccccc2)C1=O)NN=C1C(=O)Nc2ccc(Cl)cc21 [Compound 15, N′-(5-Chloro-2-oxoindolin-3-ylidene)-2-(2,5-dioxo-4,4-diphenylimidazolidin-1-yl)acetohydrazide] | 53 ± 2.2 µM | 72 ± 3 µM | 311 ± 5.5 µM |  | 
O=C(CN1C(=O)NC(c2ccccc2)(c2ccccc2)C1=O)NN=C1C(=O)Nc2ccccc21 [Compound 14, 2-(2,5-Dioxo-4,4-diphenylimidazolidin-1-yl)-N′-(2-oxoindolin-3-ylidene)acetohydrazide] | 30 ± 2.6 µM | 116 ± 1.6 µM | 123 ± 0.8 µM |  | 
